Screening data from PubChem BioAssay.
KDM4C inh – blocks human GASC-1 (KDM4C) demethylase activity; GST-KDM4C 2-372, H3K9me3 peptide, LANCE TR-FRET; inhibition, % at 12.5 µM; Q9H3R0; 0.15% of 96,000 active;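 active means mean replicate inhibition above about 25%, with at least 55% of replicates also reaching it, limit read from the data, passing the limit was not always enough; inconclusive means only one of those two conditions met; inactive means neither condition met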
Target sequence (Q9H3R0 2-372 limits assumed): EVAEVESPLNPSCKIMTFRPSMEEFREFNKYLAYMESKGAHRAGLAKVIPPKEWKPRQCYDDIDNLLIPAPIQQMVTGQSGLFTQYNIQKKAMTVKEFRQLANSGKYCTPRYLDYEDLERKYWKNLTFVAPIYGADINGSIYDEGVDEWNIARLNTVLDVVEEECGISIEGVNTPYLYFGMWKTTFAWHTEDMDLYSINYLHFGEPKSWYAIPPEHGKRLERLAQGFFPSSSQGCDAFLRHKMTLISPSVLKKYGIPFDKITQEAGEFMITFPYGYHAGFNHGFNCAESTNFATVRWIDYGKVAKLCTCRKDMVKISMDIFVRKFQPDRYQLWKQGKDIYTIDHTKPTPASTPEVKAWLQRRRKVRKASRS
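Material: GST-tagged GASC-1 (JMJD2C) catalytic fragment, aa 2-372. Input: enzyme final amount 10 nM. Medium: HEPES buffer, pH 7.5, plus ascorbate. Reagent: H3K9me3 peptide substrate, Fe(II), 2-oxoglutarate. Doses: single dose. Times: reaction 30 min RT, detection step 1 h RT. Measured by: LANCE TR-FRET. Evaluation: Fall in 671/618 emission ratio as inhibition.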
Pf Dd2 inh – blocks growth of Plasmodium falciparum Dd2 parasites | P. falciparum Dd2 growth, SYBR Green, 72 h; hits give low values | activity change, % at 10 µM | 2.3% of 94,000 active | AID 1159554; in the data active means activity change below about -80%; inconclusive means no clear call, values can overlap the other calls
T cruzi growth-1 – T. cruzi proliferation inhibition; T. cruzi beta-gal in NIH3T3, GalScreen luminescence, 90 h; inhibition, % at 8.34 µM; 5.9% of 77,000 active; AID 624255;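 active means mean inhibition above about 93%, with at least 55% of replicates each passing it, limit read from the data, passing the limit was not always enough; inconclusive means only one of those two conditions holds; inactive means neither condition holds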
IDH1 R132H inh – blocks human IDH1 R132H reductase activity. AID 624101. 0.18% of 70,000 active. O75874. inhibition, % at 10 µM. diaphorase/resazurin fluorescence, 60 min; in the data active means inhibition above about 34%; inconclusive means no clear call, values can overlap the other calls; inactive means below about 11%
T cruzi growth-2 – Trypanosoma cruzi proliferation inhibition. T. cruzi beta-gal in NIH3T3, GalScreen luminescence, 90 h. 72% of 5,600 active. inhibition, % at 8.35 µM. AID 651739. shares compounds with T cruzi growth-1;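 active means mean replicate inhibition above about 95% and at least 55% of replicates individually reaching it, limit read from the data; inconclusive means only one of the two criteria is met; inactive means neither criterion is met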
T cruzi growth-3 – blocks T. cruzi growth in NIH3T3 host cells | shares compounds with T cruzi growth-1 | T. cruzi beta-gal in NIH3T3, GalScreen luminescence, 90 h | inhibition, % at 2.09 µM | 21% of 5,600 active | AID 651740;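 active means mean inhibition above about 95%, with at least 55% of replicates also reaching it, limit read from the data; inconclusive means meets just one of the two conditions; inactive means meets neither condition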
3T3 cytotox – cytotoxicity in mouse NIH/3T3 fibroblasts | 14% of 5,600 active | shares compounds with T cruzi growth-1 | NIH/3T3 viability, CellTiter-Glo ATP luminescence, 90 h | cytotoxicity (signal decrease), % at 8.35 µM;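 active means mean signal decrease across replicates above about 35% based on untreated-well scatter, with enough replicates individually passing, limit read from the data; inconclusive means no rule stated though some were filed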
NIH3T3 tox 2 – kills mouse NIH/3T3 fibroblasts. shares compounds with T cruzi growth-1. inhibition, % at 24.9 µM. AID 651744. NIH/3T3 viability, CellTiter-Glo ATP luminescence, 90 h. 56% of 5,600 active;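 active means mean loss of cell viability signal at or above a set limit, and enough replicates individually reaching it; inconclusive means meets only the mean limit or only the replicate share; inactive means meets neither condition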
Numbers stand for hits; - = inactive; ? = inconclusive; . = no result given. A selection: hits, their analogues and other compounds. The true share with any hit is near 5.8%.

SMILES	KDM4C inh	Pf Dd2 inh	T cruzi growth-1	IDH1 R132H inh	T cruzi growth-2	T cruzi growth-3	3T3 cytotox	NIH3T3 tox 2
OC[C@@H]1[C@@H](c2ccc(C#CC3(O)CCCC3)cc2)[C@H]2CN(Cc3cccnc3)CCCCN12	-	-	118.8	.	-	-	-	-
C[C@@H]1CCCCO[C@H](CN(C)S(=O)(=O)c2cccs2)[C@@H](C)CN([C@@H](C)CO)C(=O)c2cc(NS(=O)(=O)c3ccc(Cl)cc3)ccc2O1	-	-	92.8	.	98.2	99.4	-	-
CC(C)NC(=O)Nc1ccc2c(c1)C(=O)N([C@H](C)CO)C[C@H](C)[C@@H](CN(C)C(=O)Nc1ccc(C(F)(F)F)cc1)OCCCC[C@H](C)O2	-	-	97.6	.	97.8	-	-	-
O=C(Nc1ccccc1)N1CCCCN2[C@@H](CO)[C@@H](c3ccc(C#Cc4cccnc4)cc3)[C@@H]2C1	-	-	105.4	.	109.0	-	-	80.6
CC=Cc1ccc2n(c1=O)C[C@@H]1[C@@H](CO)[C@H](C(=O)NCc3ccccc3Cl)N(S(C)(=O)=O)[C@H]21 (mixture of isomers)	-	.	97.5	.	-	-	-	-
C[C@@H]1CN([C@H](C)CO)S(=O)(=O)c2ccc(C3=CCCC3)cc2O[C@@H]1CN(C)Cc1ccncc1	-	-	-	.	.	.	.	.
COc1ccccc1NC(=O)C1=C(C)Nc2ncnn2C1c1ccccc1OCc1ccccc1 (configuration not stated)	.	.	.	-	.	.	.	.
COc1cccc(-c2ccc3c(c2)O[C@@H](CN(C)C(=O)C2CC2)[C@@H](C)CN([C@H](C)CO)S3(=O)=O)c1	-	-	105	.	-	-	-	63
CC(C)CC#Cc1cnc2c(c1)C(=O)N([C@@H](C)CO)C[C@@H](C)[C@@H](CN(C)Cc1ccc3c(c1)OCO3)O2	-	-	101	-	105	-	-	93
CC(C)C#Cc1ccc2c(c1)O[C@H](CN(C)C(=O)C1CCCCC1)[C@@H](C)CN([C@H](C)CO)S2(=O)=O	-	-	-	.	.	.	.	.
Cc1ccc2ccc(C(Nc3ccccn3)c3ccc(Cl)c(Cl)c3)c(O)c2n1 (configuration not stated)	.	.	.	-	.	.	.	.
COc1ccc(NC(=O)CCSc2ccc([N+](=O)[O-])cc2)cc1	.	.	.	-	.	.	.	.
C[C@@H]1CN([C@@H](C)CO)C(=O)c2cccc(NC(=O)Nc3ccc4c(c3)OCO4)c2O[C@@H]1CN(C)Cc1ccc(Oc2ccccc2)cc1	-	-	-	.	.	.	.	.
O=C(C[C@@H]1CC[C@H]2[C@@H](COC[C@H](O)CN2C(=O)Nc2cccc(Cl)c2)O1)NCc1ccccc1F	-	-	119	.	-	-	-	-
C[C@H](CO)N1C[C@H](C)[C@@H](CN(C)S(=O)(=O)c2ccc(F)cc2)OCCCC[C@H](C)Oc2ccc(NC(=O)Nc3ccc4c(c3)OCO4)cc2C1=O	-	-	99.9	-	110.1	-	-	-
C[C@@H]1CCCCO[C@@H](CN(C)C(=O)Nc2cccc3ccccc23)[C@H](C)CN([C@H](C)CO)C(=O)c2cc(NC(=O)c3ccccc3)ccc2O1	-	-	103.4	.	101.1	?	-	-
C[C@H](CO)N1C[C@H](C)[C@@H](CN(C)CC2CC2)Oc2c(NC(=O)c3ccncc3)cccc2C1=O	.	-	102	-	-	-	-	?
COc1ccc(NC(=O)Nc2ccc3c(c2)C(=O)N([C@@H](C)CO)C[C@@H](C)[C@H](CN(C)S(=O)(=O)c2ccc(OC)cc2)OCCCC[C@@H](C)O3)cc1	-	-	-	-	.	.	.	.
COc1ccc(CN(C)C[C@H]2OCCCC[C@@H](C)Oc3ccc(NC(=O)Nc4ccc(C(F)(F)F)cc4)cc3C(=O)N([C@H](C)CO)C[C@@H]2C)cc1	.	-	-	.	.	.	.	.
C[C@H]1CCCCO[C@H](CN(C)S(=O)(=O)c2ccc(Cl)cc2)[C@@H](C)CN([C@@H](C)CO)C(=O)c2cc(NC(=O)c3ccncc3)ccc2O1	-	-	-	-	.	.	.	.
CCc1c(C)sc(NC(=S)Nc2cc(OC)c(Cl)cc2OC)c1C(=O)OC	.	.	.	-	.	.	.	.
N#C[C@H]1[C@H](c2ccc(C#CC3CCCC3)cc2)[C@H](CO)N1C(=O)Nc1ccc(F)cc1	-	-	103.1	.	106.2	-	-	105.1
CC(C)C#Cc1ccc([C@@H]2[C@@H](CO)N3CCCCN(C(=O)Nc4ccccc4)C[C@@H]23)cc1	-	-	106.2	.	111.6	-	-	104.6
C[C@@H]1CCCCO[C@@H](CN(C)Cc2ccccc2)[C@@H](C)CN([C@@H](C)CO)C(=O)c2cc(NC(=O)Nc3cccc4ccccc34)ccc2O1	-	-	115	-	107	109	-	-
CC(C)C(=O)Nc1ccc2c(c1)C(=O)N(C)[C@@H]1CC[C@@H](CC(=O)NCc3ccc(F)cc3)O[C@@H]1CO2	-	-	96	.	-	-	-	-
SMILES	KDM4C inh	Pf Dd2 inh	T cruzi growth-1	IDH1 R132H inh	T cruzi growth-2	T cruzi growth-3	3T3 cytotox	NIH3T3 tox 2
O=C(CSc1nc2ccc(NC(=O)c3ccccc3F)cc2s1)c1cccc([N+](=O)[O-])c1	.	.	.	-	.	.	.	.
O=C(Nc1ccccc1F)N1CCCCN2[C@H](CO)[C@H](c3ccc(C4=CCCC4)cc3)[C@@H]2C1	-	-	110	.	109	-	-	-
C[C@H]1CN([C@@H](C)CO)S(=O)(=O)c2ccc(C#CCN(C)C)cc2O[C@H]1CN(C)C(=O)C1CCC1	-	-	105	-	102	-	-	-
C[C@@H]1CN([C@@H](C)CO)C(=O)c2cccc(NC(=O)Nc3ccc(C(F)(F)F)cc3)c2O[C@H]1CN(C)Cc1ccc2c(c1)OCO2	.	-	?	.	105	117	-	55
CCCC#Cc1ccc([C@H]2[C@@H](C#N)N(C(=O)C3CCCCC3)[C@H]2CO)cc1	-	-	-	.	.	.	.	.
Cc1nnc(SCC(=O)NCC2CCCO2)s1 (configuration not stated)	.	.	.	-	.	.	.	.
COc1ccc(CN(C)C[C@H]2OCCCC[C@@H](C)Oc3ccc(NC(=O)Nc4ccc(OC)cc4)cc3C(=O)N([C@@H](C)CO)C[C@H]2C)cc1	-	-	104	-	103	-	-	106
COc1cccc(NC(=O)N(C)C[C@@H]2Oc3cc(C#Cc4ccc(F)cc4)ccc3S(=O)(=O)N([C@H](C)CO)C[C@H]2C)c1	-	-	103.1	.	97.7	-	-	55.1
O=C(c1cnccn1)N1CC[C@@H]2[C@H]1c1cc(-c3cccc(F)c3)ccc1N[C@@H]2CO	-	-	101	.	104	-	-	41
C/C=C/c1ccc([C@@H]2[C@@H](CO)N(Cc3ccccn3)[C@H]2CNC(C)=O)cc1	-	-	-	.	.	.	.	.
COc1ccc(NC(=O)Nc2ccc3c(c2)C(=O)N([C@H](C)CO)C[C@H](C)[C@H](CN(C)S(=O)(=O)c2cccs2)OCCCC[C@@H](C)O3)cc1	-	-	-	-	.	.	.	.
COc1ccc(S(=O)(=O)N(C)C[C@H]2Oc3cc(C#CC4CC4)ccc3S(=O)(=O)N([C@H](C)CO)C[C@@H]2C)cc1	-	-	106	.	103	-	-	50
COc1ccc(CN2C(=O)C(O)(CC(=O)c3ccco3)c3ccccc32)cc1OC (configuration not stated)	.	.	.	-	.	.	.	.
